CAL PDZ FP-1 = blocks peptide binding to human CAL PDZ domain. Q9HD26. purified CAL PDZ, TMR-peptide fluorescence polarization, 1 h. inhibition, % at 20 µM. 330,000 tested, 0.02% active. AID 504414;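 active = highest replicate inhibition of at least 40%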;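 note: plate controls were DMSO neutral control wells for no effect and unlabeled competitor peptide control wells for full effect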
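System: purified tagged CAL PDZ domain construct (CerCALP). Schedule: 1 h incubation at room temperature before polarization reading. Medium: 25 mM sodium phosphate pH 7.4, 150 mM NaCl, TCEP, IgG, Thesit. Read-out: percent inhibition from loss of millipolarization. Measured by: FP readout, S and P plane fluorescence. Probe or stimulus: fluorescent TMR peptide probe.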
CAL PDZ FP-2 = CAL PDZ (human) peptide binding inhibition. Q9HD26. purified CAL PDZ, TMR-peptide fluorescence polarization, 1 h. inhibition, % at 24.9 µM. 300,000 tested, 0.92% active;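 active = mean inhibition of at least 30% with at least half of replicates also reaching 30%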;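 note: 0% = DMSO neutral control and 100% = excess unlabeled competitor peptide PRC23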
Arr AP2 block = blocks beta-arrestin peptide binding to AP2 adaptin | AID 504490 | FITC-arrestin peptide / GST-AP2 beads, flow cytometry; AP2 beta2 appendage carries R879A mutation | 340,000 tested, 0.31% active | inhibition, % at 10 µM;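 active = inhibition above a set limit, near 3 SD of compounds lacking own fluorescence, cut at about 54% in these data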;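 note: plate controls were DMSO wells for no effect and 5 µM unlabelled arrestin peptide for full effect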
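System: GST-AP2 R879A glutathione beads | Also added: FITC-arrestin peptide, 50 nM | Times: 12 min plus 1 h, RT | Signal: Bead flow cytometry, FITC channel | Buffer or medium: PBS with 0.05% Tween 20 and 0.1% BSA | Read-out basis: Percent drop in bead-associated FITC signal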
DDE Tn6 FP inh = DD(E)-Tn6 binding inhibition, primary FP screen. P02675. Fibrin DD(E) TRITC-Tn6 fluorescence polarization displacement. inhibition, % at 8.3 µM. 370,000 tested, 0.21% active;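 active = inhibition above a per-campaign cutoff: mean of compounds within control limits plus 3 SD, cut at about 15% in these data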;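 note: 0% = median of all compound wells on the plate and 100% = blocking peptide control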
Tn7 DDE FP = DD(E)-Tn7 binding inhibition, primary FP screen. inhibition, % at 8.3 µM. FP displacement of FITC-Tn7 peptide from fibrin DD(E); 0% = median of compound wells per plate. 370,000 tested, 0.13% active. P02675;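 active = inhibition above the mean of compounds falling within the control limits plus 3 SD of them, cut at about 14% in these data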;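 note: 0% = plate median of compound wells and 100% = 10 µM Aha-Tn7 peptide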
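System: human fibrin DD(E); quantity: Fibrin-DD(E) at 2 µM final; also added: fluorescent Tn7 probe at 0.1 µM; compound dosing: single nominal test concentration of 8.3 µM per compound; schedule: 10 min preincubation, 3 h with tracer, room temperature; detection: fluorescence polarization of the labelled Tn7 tracer; repeats: one replicate per compound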
Arr AP2 CP1 = blocks beta-arrestin peptide binding to human AP2. shares compounds with Arr AP2 block. GST-AP2 beads, FITC arrestin peptide binding, flow cytometry; GST-fused beta2-adaptin appendage, R879A mutant. inhibition, % at 10 µM. 1,300 tested, 2% active. AID 504908;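 active = inhibition above a set limit, roughly 3 SD of non-fluorescent compound noise, cut at about 38% in these data; inactive = inhibition at or below that limit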;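 note: loss of bead fluorescence from 50 nM FITC arrestin peptide bound to appendage; 0% = negative control wells and 100% = excess unlabelled arrestin peptide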
Target sequence (P63010 whole entry, looked up, the tested form may be a part, one chain of several): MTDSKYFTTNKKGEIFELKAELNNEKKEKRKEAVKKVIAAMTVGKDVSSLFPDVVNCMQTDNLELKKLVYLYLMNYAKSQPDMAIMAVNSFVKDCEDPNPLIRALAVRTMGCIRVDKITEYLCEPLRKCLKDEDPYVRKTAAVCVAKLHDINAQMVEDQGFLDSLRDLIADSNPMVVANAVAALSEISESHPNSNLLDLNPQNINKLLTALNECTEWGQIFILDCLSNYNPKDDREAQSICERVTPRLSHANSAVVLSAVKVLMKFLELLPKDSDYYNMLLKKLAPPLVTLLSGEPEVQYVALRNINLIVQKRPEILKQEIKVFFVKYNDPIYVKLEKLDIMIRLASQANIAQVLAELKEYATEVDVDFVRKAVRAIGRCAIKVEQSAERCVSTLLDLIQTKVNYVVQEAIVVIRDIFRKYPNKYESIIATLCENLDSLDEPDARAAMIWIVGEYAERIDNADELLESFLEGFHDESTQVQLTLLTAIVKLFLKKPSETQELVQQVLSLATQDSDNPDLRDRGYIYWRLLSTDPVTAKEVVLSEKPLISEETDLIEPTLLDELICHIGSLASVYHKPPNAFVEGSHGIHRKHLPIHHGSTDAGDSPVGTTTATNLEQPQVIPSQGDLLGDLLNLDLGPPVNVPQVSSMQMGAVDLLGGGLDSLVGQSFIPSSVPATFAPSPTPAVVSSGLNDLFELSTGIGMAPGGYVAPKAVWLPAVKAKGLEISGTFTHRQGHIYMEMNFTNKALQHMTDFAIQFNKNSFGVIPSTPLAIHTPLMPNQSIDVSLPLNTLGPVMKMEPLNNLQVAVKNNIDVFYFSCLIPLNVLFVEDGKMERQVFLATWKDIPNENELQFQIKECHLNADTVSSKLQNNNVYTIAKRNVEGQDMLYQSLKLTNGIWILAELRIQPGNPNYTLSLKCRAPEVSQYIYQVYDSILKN
GST GSH counter = disrupts GST binding to glutathione beads, arrestin-AP2 artifact; shares compounds with Arr AP2 block; GST-fluorescein binding to GSH beads, fluorescence, counter-screen; inhibition, % at 10 µM; 1,300 tested, 2% active; AID 588338;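 active = inhibition above 50%, about 3 SD of the inhibition seen with non-fluorescent compounds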;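 note: fluorescein maleimide labelled GST captured on 4 micron glutathione beads; higher means more loss of bead fluorescence from quenching or blocked binding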
* = called active by the depositor. Most compounds without a hit are left out; they make up all but 1.4% or so of the library.

`CCc1cc2c(nc1CC)CCCN2S(=O)(=O)c1c(C)noc1C` gave DDE Tn6 FP inh 0 and Tn7 DDE FP -3.
CCCCOC(=O)c1ccc(NC(=O)COC(=O)C2CSC3(C)CCC(=O)N23)cc1 (stereo not given) was read as CAL PDZ FP-1 -3, CAL PDZ FP-2 -5, Arr AP2 block 2, DDE Tn6 FP inh 9, Tn7 DDE FP -9, Arr AP2 CP1 -11 and GST GSH counter -6.
Screening C=CCN1C(=O)c2ccc(C(=O)N3CCN(S(=O)(=O)c4cccc(F)c4)CC3)cc2C1=O returned CAL PDZ FP-1 -2, CAL PDZ FP-2 4, Arr AP2 block 66*, DDE Tn6 FP inh -3, Tn7 DDE FP -5, Arr AP2 CP1 5 and GST GSH counter -10.
`COC(=O)c1ccc(CNC(=O)C2CCC(=O)N(CCc3ccccc3)C2)cc1` (stereo not given) gave CAL PDZ FP-1 -3, CAL PDZ FP-2 3, Arr AP2 block 2, DDE Tn6 FP inh 0, Tn7 DDE FP 6, Arr AP2 CP1 -9 and GST GSH counter 1.
For CCOC(=O)C1=C(COC(=O)CCOc2ccccc2)NC(=O)NC1C (stereo not given) the results were CAL PDZ FP-1 -2, CAL PDZ FP-2 9, Arr AP2 block -8, DDE Tn6 FP inh -3, Tn7 DDE FP -1, Arr AP2 CP1 -10 and GST GSH counter -11.
Screening Cc1cc(C)cc(N(CC(=O)NC2CCC(C)CC2)S(=O)(=O)c2ccc(C)c(C)c2)c1 (stereo not given) returned DDE Tn6 FP inh 3 and Tn7 DDE FP 6.
Screening CCCN1CCS(=O)(=O)N(Cc2cn(Cc3ccc(C)cc3)nn2)C(C(=O)OC)C1 (stereo not given) returned DDE Tn6 FP inh 3 and Tn7 DDE FP -9.
For CCC(NC(=O)CCc1ccccc1)c1ccccc1 (stereo not given) the results were CAL PDZ FP-1 0, CAL PDZ FP-2 5, Arr AP2 block 61*, DDE Tn6 FP inh 5, Tn7 DDE FP -3, Arr AP2 CP1 -1 and GST GSH counter -2.
Screening COc1ccccc1NCCC(=O)OCC(=O)NCc1ccco1 returned CAL PDZ FP-1 -1, CAL PDZ FP-2 5, Arr AP2 block 75*, DDE Tn6 FP inh 0, Tn7 DDE FP 9, Arr AP2 CP1 -9 and GST GSH counter -4.
`Cc1cc2nc(-c3ccc(NC(=O)C(C)C)cc3)oc2cc1C` gave CAL PDZ FP-2 -4, Arr AP2 block 60*, DDE Tn6 FP inh -5, Tn7 DDE FP -3, Arr AP2 CP1 -10 and GST GSH counter 0.
For O=C(NCCSc1ccccn1)c1ccc(Cl)cc1 the results were CAL PDZ FP-1 0, CAL PDZ FP-2 1, Arr AP2 block 19, DDE Tn6 FP inh 5 and Tn7 DDE FP 1.
N#Cc1ccc(C(c2nnnn2C2CCCC2)N2CCC(Cc3ccccc3)CC2)cc1 (stereo not given) was read as CAL PDZ FP-1 -2, CAL PDZ FP-2 1, Arr AP2 block 2, DDE Tn6 FP inh 3 and Tn7 DDE FP 3.
Screening O=C(Nc1nnc(-c2ccncc2)o1)C1CCCCC1 returned CAL PDZ FP-1 -2, CAL PDZ FP-2 1, Arr AP2 block 19, DDE Tn6 FP inh -6 and Tn7 DDE FP -3.
Screening Cc1cc(C(=O)Nn2c(C)nc3ccccc3c2=O)ccc1[N+](=O)[O-] returned CAL PDZ FP-1 1, CAL PDZ FP-2 1, Arr AP2 block -13, DDE Tn6 FP inh -6 and Tn7 DDE FP 12.
Screening Cc1ccc(C(=O)N/C(=C\c2ccco2)C(=O)NCCN2CCOCC2)cc1C returned CAL PDZ FP-1 -1, CAL PDZ FP-2 -2, Arr AP2 block 56*, DDE Tn6 FP inh -1, Tn7 DDE FP -6, Arr AP2 CP1 -5 and GST GSH counter 1.
COc1cc(NC(=O)C(C)Oc2ccccc2)c(C(=O)O)cc1OC (stereo not given) was read as CAL PDZ FP-1 -1, CAL PDZ FP-2 5, Arr AP2 block -1, DDE Tn6 FP inh 11, Tn7 DDE FP 1, Arr AP2 CP1 -6 and GST GSH counter -5.
For Brc1ccc(C2=CC(c3cccs3)n3ncnc3N2)cc1 (stereo not given) the results were CAL PDZ FP-1 -7, CAL PDZ FP-2 -1, Arr AP2 block 9, DDE Tn6 FP inh 4 and Tn7 DDE FP 19*.
Screening Cc1noc(C)c1S(=O)(=O)Nc1ccc2c(c1)C(=O)N([C@H](C)CO)C[C@H](C)[C@@H](CN(C)Cc1ccc(C(=O)O)cc1)O2 returned CAL PDZ FP-1 -1, CAL PDZ FP-2 -3, Arr AP2 block 60*, DDE Tn6 FP inh 1, Tn7 DDE FP 5, Arr AP2 CP1 7 and GST GSH counter 10.
For CC12CN3CC(C)(CN(C1)C3c1ccc(Br)cc1O)C2 (stereo not given) the results were CAL PDZ FP-1 0, CAL PDZ FP-2 3, Arr AP2 block 23, DDE Tn6 FP inh 5, Tn7 DDE FP 6, Arr AP2 CP1 -7 and GST GSH counter 0.
Screening COc1ccc(NC(=O)N(CCN2CCCC2)Cc2cc3cc(OC)c(OC)cc3[nH]c2=O)cc1 returned CAL PDZ FP-1 0, CAL PDZ FP-2 -3, Arr AP2 block 87*, DDE Tn6 FP inh 0, Tn7 DDE FP 2, Arr AP2 CP1 5 and GST GSH counter -8.
For COc1ccc(-c2nnc(SCc3ccccc3F)o2)cc1OC the results were CAL PDZ FP-1 -2, CAL PDZ FP-2 -1, Arr AP2 block 84*, DDE Tn6 FP inh -7, Tn7 DDE FP -3 and Arr AP2 CP1 22.
Screening CC(C)C[C@@H](CO)N1Cc2nnn(Cc3ccccc3)c2-c2ccccc2S1(=O)=O returned DDE Tn6 FP inh -6 and Tn7 DDE FP 1.
For CN(Cc1ccc(Cl)s1)C(=O)CNC(=O)CNC(=O)c1ccc(Cl)cc1Cl the results were CAL PDZ FP-1 -4, CAL PDZ FP-2 -5, Arr AP2 block -1, DDE Tn6 FP inh 2 and Tn7 DDE FP -7.
O=c1[nH]c2cc(NCCO)c([N+](=O)[O-])cc2[nH]1 was read as CAL PDZ FP-1 -1, CAL PDZ FP-2 -3, Arr AP2 block 70*, DDE Tn6 FP inh 8, Tn7 DDE FP 6, Arr AP2 CP1 1 and GST GSH counter 2.
CCn1nc(NS(=O)(=O)c2cccc3nonc23)c2cc3ccc(C)cc3nc21 was read as CAL PDZ FP-1 0, Arr AP2 block 68*, Arr AP2 CP1 -2 and GST GSH counter 8.
`COC(=O)C1=C(NC(=O)COc2ccc(Cl)cc2Cl)CCS1` gave CAL PDZ FP-1 -2, CAL PDZ FP-2 0, Arr AP2 block 67*, DDE Tn6 FP inh -3, Tn7 DDE FP -2, Arr AP2 CP1 -1 and GST GSH counter 2.
`CCOC(=O)C1(Cc2ccccc2)CCN(Cc2ccnc3ccccc23)CC1` gave DDE Tn6 FP inh 6 and Tn7 DDE FP -2.
`CCCCN1C(=O)/C(=C2/Sc3ccc(OC)cc3N2CC)SC1=S` gave CAL PDZ FP-1 0, CAL PDZ FP-2 -3 and Arr AP2 block -5.
For O=C(Nc1ccccc1F)O[C@@H]1CC[C@@]23CCCN2C(=O)CCC[C@H]3C1 the results were DDE Tn6 FP inh 1 and Tn7 DDE FP 7.
